SUMO1 PPI mod: alters human SUMO1 binding to SIM partners; AID 602429; 360,000 compounds, 0.33% hits; inhibition, % at 20 µM; SUMO1 binding to a labelled peptide, TR-FRET, 1 h; in the data active = inhibition above about 37%
Target sequence (P63165 whole entry, looked up): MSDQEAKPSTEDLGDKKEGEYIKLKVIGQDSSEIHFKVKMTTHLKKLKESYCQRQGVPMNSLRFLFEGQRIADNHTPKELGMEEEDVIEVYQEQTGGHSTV
DNMT1 block: DNMT1 (human) enzyme inhibition | P26358 | DNMT1 molecular beacon, Hinp1I cleavage, fluorescence | inhibition (reported as % activation of signal), % at 10 µM | 360,000 compounds, 0.83% hits | AID 588458; in the data active = inhibition above about 50%
MT1-MMP act inh: MT1-MMP (human) activation inhibition | P50281 | GFP/RFP ratio change, % at 20 µM | HT1080 RFP-PRO-GFP cells, GFP/RFP ratio fluorescence, overnight; percent of plate control window, DMSO zero | AID 651647 | 360,000 compounds, 0.061% hits;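 active = GFP/RFP ratio change of at least 30% with cell ATP level not reduced by more than half and red fluorescence within 50% of control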
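Material – HT1080 RFP-PRO-GFP cells · Control set – DMSO wells and RFP-L50D-GFP cells · Incubation – overnight cell settling, then overnight compound exposure, 37 °C, 5% CO2 · Compound dosing – single-point 20 µM compound, 1% DMSO · Read-out – GFP/RFP fluorescence ratio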
CSN deneddyl inh: inhibitors of human CSN-mediated cullin deneddylation; Q92905; Purified CSN, SCF-Nedd8-OG deneddylation, fluorescence polarization; inhibition, % at 12.5 µM; 360,000 compounds, 0.38% hits;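 active = pattern-corrected inhibition above about 35%, with an unprinted fluorescence ratio check between 0.5 and 1.5, limit read from the data, passing the limit was not always enough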
Target sequence (Q92905 whole entry, looked up, one chain of several): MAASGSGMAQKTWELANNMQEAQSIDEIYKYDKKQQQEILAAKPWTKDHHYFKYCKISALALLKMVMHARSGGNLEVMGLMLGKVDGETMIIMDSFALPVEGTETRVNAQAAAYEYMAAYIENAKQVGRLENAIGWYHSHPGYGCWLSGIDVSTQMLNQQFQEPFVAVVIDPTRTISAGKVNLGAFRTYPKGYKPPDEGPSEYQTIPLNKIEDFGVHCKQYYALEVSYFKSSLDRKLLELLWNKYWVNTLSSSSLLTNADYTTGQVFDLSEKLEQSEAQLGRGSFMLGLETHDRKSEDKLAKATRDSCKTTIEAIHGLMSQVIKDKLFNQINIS
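Material: human Csn5 produced in HEK293T cells; Input: enzyme 0.24 nM; Reagent: SCFSkp2-Nedd8OG substrate at 10 nM final; Dosing: 12.5 µM compound; Incubation: 90 min reaction at room temperature; Detection: fluorescence polarization of the substrate; Evaluation: % inhibition of substrate cleavage by Csn5; Control set: substrate-only high control, full reaction low control.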
Rpn11 block: inhibitors of human proteasome Rpn11; O00487; inhibition, % at 20 µM; AID 588493; 360,000 compounds, 0.59% hits; human 26S proteasome, Ub4-pepOG fluorescence polarization; 20S core pre-blocked with epoxomicin;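 active = inhibition at 20 µM, scaled to each plate's controls, above about 33%, limit read from the data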
SKN-1 block: C. elegans SKN-1 inhibition. C. elegans VP596 Pgst-4::GFP/RFP ratio, acrylamide-induced, 24 h. inhibition, % at 21.8 µM. 360,000 compounds, 0.49% hits;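 active = interference check ratio from 0.5 to 1.5 plus GFP to RFP signal ratio inhibition reaching or exceeding a fixed threshold, cut at about 30% in these data, passing the limit was not always enough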
Rpn11 inh conf: Rpn11 inhibition confirmation, single concentration; shares compounds with Rpn11 block; purified human 26S proteasome, Ub4-pepOG fluorescence polarization; proteasome pretreated with epoxomicin; inhibition, % at 20 µM; 1,900 compounds, 29% hits; AID 602318
MMP-2 counter: blocks human MMP-2, flagging nonselective RPN11 hits; shares compounds with Rpn11 block; recombinant MMP-2, FRET peptide cleavage fluorescence; inhibition, % at 20 µM; 1,900 compounds, 4% hits; AID 602330;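 note: human MMP-2 activated beforehand with APMA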
Thrombin inh: thrombin (bovine) inhibition counter-screen | shares compounds with Rpn11 block | bovine thrombin cleavage of Ub4-pepOG, fluorescence polarization | inhibition, % at 20 µM | 1,900 compounds, 13% hits;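 active = mean inhibition at least 40% at 20 µM, or signal 3 deviations below plate average, so some actives read negative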
Hits are given with their value; i = inactive; nt = not tested or not shown; + = active, no number. Rows were chosen to be rich in hits. Some 2.3% of all compounds tested hit in one or more screens of this group. Cut-off read from the data, not from the text of the source, unless noted: active = inhibition above about 40%; inactive = the rest.

SMILES	SUMO1 PPI mod	DNMT1 block	MT1-MMP act inh	CSN deneddyl inh	Rpn11 block	SKN-1 block	Rpn11 inh conf	MMP-2 counter	Thrombin inh
COc1ccc(C)cc1Nc1nc(-c2c[nH]c3ccccc23)cs1	i	i	i	i	42	i	i	i	i
O=C(O)c1ccc(NC(=S)Nc2ccccc2)cc1	i	i	i	i	34	i	i	i	i
CC(=O)Nc1ccc(C(=O)Nc2cccc(-c3cnc4ccccc4n3)c2)cc1	49	i	i	86	+	i	i	i	i
COc1cc(/C=N/OCC(=O)Nc2cc(C)cc(C)c2)ccc1OCc1ccc(Cl)cc1	i	i	i	i	42	i	i	i	i
O=c1[nH]c(CN2CCN(c3ccccc3)CC2)nc2scc(-c3ccccc3)c12	i	i	i	i	41	i	i	i	i
CNC(=O)c1ccc2snnc2c1	i	i	i	i	i	i	nt	nt	nt
Cc1ccccc1C(=O)N1CCC(C(N)=O)CC1	55	i	i	i	35	i	i	i	i
COc1ccc(NC(=O)CN(C)S(=O)(=O)c2ccc(C)cc2)c([N+](=O)[O-])c1	i	i	i	i	82	i	i	i	i
Cc1ccc(-c2csc(Nc3ccc(S(N)(=O)=O)cc3)n2)o1	i	i	i	i	46.4	i	i	i	i
C=CCn1c(CCC(=O)O)ccc1-c1ccc(OC)cc1	i	i	i	i	38.0	i	i	i	i
Nc1sccc1C(=O)N1CCN(c2ccccc2)CC1	i	nt	i	i	nt	i	nt	nt	nt
Cn1c(=O)c2cc(NC(=S)NC3CCCCC3)ccc2n1Cc1ccc(Cl)cc1	i	i	i	i	i	i	nt	nt	nt
O=C(Nc1ccc2oc(-c3ccc(Cl)c(Cl)c3)nc2c1)c1ncn[nH]1	i	i	i	i	49	i	i	i	i
N#Cc1ccc(S(=O)(=O)N2CCCCC2c2cc(C(=O)NCc3ccccc3)no2)cc1 (stereo not drawn)	i	i	i	i	i	i	nt	nt	nt
Cc1ccc(N(CC(=O)NCCSCc2ccco2)S(=O)(=O)c2ccc(C)cc2)cc1	i	i	i	i	53	i	i	i	i
O=C(N/N=C\c1cn(-c2ccccc2)nc1-c1ccccc1)c1ccc2c(c1)OCO2	i	i	i	i	i	i	nt	nt	nt
C/C(=N\S(=O)(=O)c1ccc(C)cc1)N1CCCCC1	i	i	i	i	i	i	nt	nt	nt
COc1ccc(/C=C2\CCCC3C2=NN(C(=O)CSc2ncn[nH]2)C3c2ccc(OC)cc2)cc1 (stereo not drawn)	i	i	i	i	41	i	i	i	i
COc1cc(OC)nc(Nc2nc(C(N)Cc3ccc(C(F)(F)F)cc3)cs2)n1 (stereo not drawn)	i	i	i	i	i	i	nt	nt	nt
CC(c1nc2ccccc2n1Cc1ccccc1)n1c(-c2cnccn2)nc2ccccc21 (stereo not drawn)	i	nt	i	i	nt	i	nt	nt	nt
Cc1cccc(NC(=O)CSCC(=O)Nc2ccccc2N2CCCC2)c1	i	i	i	i	i	i	nt	nt	nt
CCc1ccccc1NC(=O)CCS(=O)(=O)c1ccc(Br)cc1	i	i	i	i	i	i	nt	nt	nt
COc1cc(/C=C(\C#N)C(=O)Nc2ccc3c(c2)OCCO3)ccc1O	i	i	i	i	56	i	i	i	i
COC(=O)CCC(=O)N1CCCC(N2CCN(c3ccc(OC)cc3)CC2)C1 (stereo not drawn)	i	i	i	i	54.7	i	i	i	i
CC(C)CCOc1ccc(/C=N/N2C(=O)CSC2=S)cc1	i	i	i	i	39	i	i	i	i
SMILES	SUMO1 PPI mod	DNMT1 block	MT1-MMP act inh	CSN deneddyl inh	Rpn11 block	SKN-1 block	Rpn11 inh conf	MMP-2 counter	Thrombin inh
CNc1ccc2nnc(C(F)(F)C(F)(F)C(F)(F)F)n2n1	i	i	i	i	106	i	i	i	i
CCCc1nc2c3ccccc3ccn2c1Cc1ccc(C)cc1	i	i	i	i	43	i	i	i	i
COc1ccc(N(C)C(=O)CC2(CC(=O)O)CCCCC2)cc1	i	i	i	i	57	i	i	i	i
CCN(CC)c1ccc(/C=N/NC(=O)c2ccco2)c(O)c1	i	i	i	i	47	i	i	i	i
COc1cccc(C(O)c2nc(-c3ccccc3)cs2)c1 (stereo not drawn)	i	i	i	i	i	i	nt	nt	nt
CCN(CC)c1ccc(/C=N/N=C(c2ccccc2)c2ccccc2)c(O)c1	i	i	i	i	50	i	i	i	i
Cc1ccc2sc(NNC(=O)c3cc(=O)c4ccccc4o3)nc2c1C	i	i	i	i	48	i	i	i	i
NC(=O)c1cccc(-c2coc3c(C(=O)NCc4ccccc4)cccc23)c1	i	i	i	i	i	i	nt	nt	nt
O=C(N/N=C/c1ccc(-c2ccc([N+](=O)[O-])cc2)o1)c1cccnc1	i	i	i	i	85	i	49	i	i
COc1ccc(NC(=O)C2(C)CCN2C(=O)CC2CCCC2)cc1OC (stereo not drawn)	i	i	i	i	i	i	nt	nt	nt
COc1cccc(Nc2nn3c(=O)c4ccccc4nc3s2)c1	i	i	i	i	i	i	nt	nt	nt
O=C(NNC(=O)C1CCCCC1)c1ccco1	i	i	i	i	i	i	nt	nt	nt
CN1CCCCC1(C)C(=O)NCc1cc(Cl)ccc1F (stereo not drawn)	i	i	i	i	i	i	nt	nt	nt
COc1ccc(NC(=O)C(c2ccncc2)n2c(=O)c(-c3ccccc3)nc3ccccc32)cc1 (stereo not drawn)	i	nt	i	i	nt	i	nt	nt	nt
CC(C)(C)c1ccc(C(=O)N2CCOC23CCCCC3)cc1	i	i	i	i	i	i	nt	nt	nt
O=C(/C=C\Nc1ccc2c(c1)OCO2)c1ccc2c(c1)OCO2	i	i	i	i	37.7	i	i	i	i
COc1cccc(CNC(=O)[C@@H]2CCCN2C(=O)[C@H]2CCCCN2C(=O)c2cccc(Cl)c2)c1	i	nt	i	i	nt	i	nt	nt	nt
COc1ccc(CN2CCC[C@]3(N[C@H](c4ccccc4)[C@@H]4C(=O)N(Cc5ccccc5)C(=O)[C@@H]43)C2=O)cc1	i	i	i	i	i	i	nt	nt	nt

Source: PubChem (Sanford-Burnham Center for Chemical Genomics)
